What was measured:
[1] = biological target: Sigma 2 receptor; assay: Binding affinity was tested against sigma-2 receptor site in presence of dextrallorphan in rat liver membranes.; type: cell membranes, Membrane
Method in brief: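 Rat liver membranes (160 μg protein) incubated with 5 nM [3H]DTG plus 1 μM dextrallorphan to mask σ-1 sites, in Tris-HCl pH 8.0, 120 min at 25 °C. Twelve competitor concentrations spanning 0.05–10 000 nM or 0.5–100 000 nM. IC50 from iterative curve fit, converted to apparent Ki by Cheng–Prusoff. Mean ± SEM of 2–3 experiments, each in duplicate.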

[2] = tested on: Sigma 2 receptor; assay: Binding affinity was tested against sigma-2 receptor in presence of dextrallorphan in rat liver membranes; NA =data not available; type: cell membranes, Membrane
Method in brief: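 Rat liver membranes (160 μg protein) were incubated with 5 nM [3H]DTG plus 1 μM dextrallorphan to mask σ-1 sites, in Tris-HCl pH 8.0, for 120 min at 25 °C. Twelve competitor concentrations spanned 0.05–10 000 nM or 0.5–100 000 nM. IC50 from curve fitting was converted to Ki by Cheng-Prusoff. Values are the mean ± SEM of 2–3 experiments, each run in duplicate.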

| Structure (SMILES) | Ki [1] [nM] | Ki [2] |
| --- | --- | --- |
| COc1ccccc1CCN1CCN(CCc2ccccc2OC)CC1 | 17 |  |
| COc1ccc(CCN2CCN(C(=O)Cc3ccc(OC)cc3)CC2)cc1 | 744 |  |
| O=C(Cc1ccccc1[N+](=O)[O-])N1CCN(CCCc2ccccc2)CC1 | 76 |  |
| COc1cccc(CCN2CCN(C(=O)Cc3cccc(OC)c3)CC2)c1 |  | Not Active |
| COc1cccc(CCN2CCN(CCc3cccc(OC)c3)CC2)c1 | 29 |  |
| COc1ccccc1CC(=O)N1CCN(CCCc2ccccc2)CC1 | 294 |  |
| CC(C)(C)OC(=O)NCCC(=O)N1CCN(CCCc2ccccc2)CC1 | 4560 |  |
| O=C(Cc1ccc(Cl)c(Cl)c1)N1CCN(CCCc2ccccc2)CC1 | 78 |  |
| O=C(Cc1ccc([N+](=O)[O-])cc1)N1CCN(CCCc2ccccc2)CC1 | 167 |  |
| COc1ccccc1CCN1CCN(C(=O)Cc2ccccc2OC)CC1 | > 10 |  |
| O=C(Cc1cccc([N+](=O)[O-])c1)N1CCN(CCCc2ccccc2)CC1 | 65 |  |
| CC(C)(C)OC(=O)NCCCC(=O)N1CCN(CCCc2ccccc2)CC1 | 126 |  |
| COc1cccc(CC(=O)N2CCN(CCCc3ccccc3)CC2)c1 | 206 |  |
| COc1ccc(CC(=O)N2CCN(CCCc3ccccc3)CC2)cc1 | 464 |  |

Second part, led by results:

| Ki [1] [nM] | Structure (SMILES) | Ki [2] |
| --- | --- | --- |
| 999 | NCCCCN1CCN(CCCc2ccccc2)CC1 |  |
| 29 | COc1ccc(CCN2CCN(CCCc3ccccc3)CC2)cc1 |  |
| 9.4 | O=[N+]([O-])c1cccc(CCN2CCN(CCCc3ccccc3)CC2)c1 |  |
| 99 | COc1ccc(CCN2CCN(CCc3ccc(OC)cc3)CC2)cc1 |  |
| 14 | Nc1ccc(CCN2CCN(CCCc3ccccc3)CC2)cc1 |  |
| 37 | Nc1cccc(CCN2CCN(CCCc3ccccc3)CC2)c1 |  |
| 18 | Nc1ccccc1CCN1CCN(CCCc2ccccc2)CC1 |  |
| 7.5 | COc1ccccc1CCN1CCN(CCCc2ccccc2)CC1 |  |
| 25 | O=[N+]([O-])c1ccc(CCN2CCN(CCCc3ccccc3)CC2)cc1 |  |
| 188 | NCCN1CCN(CCCc2ccccc2)CC1 |  |
| 3840 | NCCCC(=O)N1CCN(CCCc2ccccc2)CC1 |  |
| 39 | Clc1ccc(CCN2CCN(CCCc3ccccc3)CC2)cc1Cl |  |
| 4.9 | O=[N+]([O-])c1ccccc1CCN1CCN(CCCc2ccccc2)CC1 |  |
| 1780 | NCCC(=O)N1CCN(CCCc2ccccc2)CC1 |  |
| 10 | COc1cccc(CCN2CCN(CCCc3ccccc3)CC2)c1 |  |
| 2000 | NCCCN1CCN(CCCc2ccccc2)CC1 |  |
| 303 | NCC(=O)N1CCN(CCCc2ccccc2)CC1 |  |
